Reference: ChEMBL document CHEMBL1133181, “A novel approach for the virtual screening and rational design of anticancer compounds” (J Med Chem, 2000)
≈ marks a conversion by molar mass, not a printed value.

How the values were obtained:
[1] = Antitumor activity to reduce proliferation of human T-lymphocyte CEM/0 cells by 50%; format: functional, cell-based
Method in brief: (§1)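 CEM or Molt4/C8 cells were seeded into 96-well wells with test compound and grown for 72 h at 37 °C in a humidified, CO2-controlled atmosphere. Cells were then counted with a Coulter counter. IC50 is the compound concentration that reduced the number of living cells by 50%.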

[2] = Antitumor activity to reduce proliferation of human T-lymphocyte Molt4/C8 cells by 50%; format: functional, cell-based; settings: molt-4; method in brief: as §1
L1210 [3] = assay: Antitumor activity to reduce proliferation of murine leukemia L1210/0 cells by 50%; format: functional, cell-based, Mus musculus
Method in brief: (§2)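 L1210 murine leukemia cells were incubated in 96-well microtiter wells with test compound for 48 h at 37 °C under humidified, CO2-controlled conditions. Cell numbers were then counted with a Coulter counter. IC50 was taken as the concentration giving a 50% reduction in living cell count.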

L1210 [4] = assay: Concentration required to reduce proliferation of murine leukemia L1210/0 cells by 50%; format: functional, cell-based, Mus musculus; method in brief: as §2
[5] = Concentration required to reduce proliferation of human T-lymphocyte Molt4/C8 cells by 50%; format: functional, cell-based; settings: molt-4; method in brief: as §1
[6] = Concentration required to reduce proliferation of human T-lymphocyte CEM/0 cells by 50%; format: functional, cell-based; method in brief: as §1

Row | IC50 (L1210 [3]) | IC50 (L1210 [4]) | Compound | IC50 [1] | IC50 [2] | IC50 [5] | IC50 [6]
1 | > 200 µg/mL | – | O=c1ccn(CC2CCCC2CO)c(=O)[nH]1 (configuration not stated) | > 200 µg/mL | > 200 µg/mL | – | –
2 | – | > 200 µg/mL | OCC1CCCC1Cn1cnc2c(O)ncnc21 (cis isomer) | – | – | > 200 µg/mL | > 200 µg/mL
3 | 71.1 µg/mL (≈ 203 µM) | – | O=c1[nH]c(=O)n(CC2CCCC2CO)cc1I (cis isomer) | 117 µg/mL (≈ 334 µM) | 108 µg/mL (≈ 308 µM) | – | –
4 | 62.8 µg/mL (≈ 249 µM) | – | OCC1CCCC1n1cnc2c(Cl)ncnc21 (cis isomer) | 61 µg/mL (≈ 241 µM) | 49.9 µg/mL (≈ 197 µM) | – | –
5 | > 200 µg/mL | – | Nc1ncnc2c1ncn2C1CCCC1CO (cis isomer) | > 200 µg/mL | – | – | –
6 | 14 µg/mL (≈ 52.5 µM) | – | OCC1CCCC1Cn1cnc2c(Cl)ncnc21 (cis isomer) | 16 µg/mL (≈ 60 µM) | 6.54 µg/mL (≈ 24.5 µM) | – | –
7 | 52.3 µg/mL (≈ 156 µM) | – | O=c1[nH]c(=O)n(C2CCCC2CO)cc1I (stereo in doubt; 4a) | 57.4 µg/mL (≈ 171 µM) | 77.4 µg/mL (≈ 230 µM) | – | –
8 | 102 µg/mL (≈ 412 µM) | – | Nc1ncnc2c1ncn2CC1CCCC1CO (stereo in doubt; 7c) | 108 µg/mL (≈ 437 µM) | 100 µg/mL (≈ 404 µM) | – | –
9 | – | > 200 µg/mL | OCC1CCCC1n1cnc2c(O)ncnc21 (trans isomer) | – | – | > 200 µg/mL | > 200 µg/mL
10 | 65.8 µg/mL (≈ 188 µM) | – | O=c1[nH]c(=O)n(CC2CCCC2CO)cc1I (trans isomer) | 131 µg/mL (≈ 374 µM) | 158 µg/mL (≈ 451 µM) | – | –
11 | 56.1 µg/mL (≈ 222 µM) | – | OCC1CCCC1n1cnc2c(Cl)ncnc21 (trans isomer) | 19 µg/mL (≈ 75.2 µM) | 39.2 µg/mL (≈ 155 µM) | – | –
12 | > 200 µg/mL | – | O=c1ccn(C2CCCC2CO)c(=O)[nH]1 (trans isomer) | > 200 µg/mL | > 200 µg/mL | – | –
13 | 179 µg/mL (≈ 767 µM) | – | Nc1ncnc2c1ncn2C1CCCC1CO (trans isomer) | 180 µg/mL (≈ 772 µM) | > 200 µg/mL | – | –
14 | > 200 µg/mL | – | O=c1[nH]c(=O)n(C2CCCC2CO)cc1I (trans isomer) | > 200 µg/mL | > 200 µg/mL | – | –
15 | > 200 µg/mL | – | Nc1ncnc2c1ncn2CC1CCCC1CO (trans isomer) | > 200 µg/mL | > 200 µg/mL | – | –
16 | 48.7 µg/mL (≈ 183 µM) | – | OCC1CCCC1Cn1cnc2c(Cl)ncnc21 (trans isomer) | 15 µg/mL (≈ 56.2 µM) | 22.3 µg/mL (≈ 83.6 µM) | – | –
